We go through 4 compounds from ChEMBL document CHEMBL4138301, “Discovery of Tetralones as Potent and Selective Inhibitors of Acyl-CoA:Diacylglycerol Acyltransferase 1” (ACS Med Chem Lett, 2018).

Structures are written as SMILES. ≈ marks a conversion by molar mass, not a printed value.

Data set [1] is described as follows: Kinetic solubility of the compound in pION buffer at pH 7.4 measured after 18 hrs. Type of data set: physicochemical. The settings on record: read-out: Kinetic_solubility.
The target in data set [2] is T1, Diacylglycerol O-acyltransferase 1 (Mus musculus) (UniProt Q9Z2A7).
T1 sequence (whole entry): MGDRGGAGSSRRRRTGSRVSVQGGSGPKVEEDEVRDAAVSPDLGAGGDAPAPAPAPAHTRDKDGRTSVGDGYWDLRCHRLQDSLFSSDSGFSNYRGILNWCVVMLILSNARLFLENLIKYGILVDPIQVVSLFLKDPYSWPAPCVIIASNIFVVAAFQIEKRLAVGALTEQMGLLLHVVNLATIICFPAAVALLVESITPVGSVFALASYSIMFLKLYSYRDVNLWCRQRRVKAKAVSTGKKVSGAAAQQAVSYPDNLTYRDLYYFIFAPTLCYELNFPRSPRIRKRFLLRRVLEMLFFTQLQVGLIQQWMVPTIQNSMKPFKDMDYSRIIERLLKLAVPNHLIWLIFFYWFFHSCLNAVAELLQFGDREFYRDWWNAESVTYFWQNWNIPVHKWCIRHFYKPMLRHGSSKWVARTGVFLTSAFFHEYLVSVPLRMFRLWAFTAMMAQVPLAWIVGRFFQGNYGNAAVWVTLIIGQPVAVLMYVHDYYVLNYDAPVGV
Kind of data set: Inhibition of DGAT1 in mouse C2C12 cells at 300 nM using [14C] oleic acid as substrate measured after 20 mins by phosphorimaging method relative to control. It is filed as cell-based.

A short description of data set [3]: Plasma clearance in C57BL/6J mouse at 2.2 mg/kg, iv or 2.7 mg/kg, po. Type of data set: ADME, organism-based. Put shortly:
(§1)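 Male animals, n = 3 per species: C57BL/6J mouse at 2.2 mg/kg IV and 2.7 mg/kg PO; Sprague–Dawley rat at 1 mg/kg IV and 2 mg/kg PO; Beagle dog at 1.8 mg/kg IV and 5.3 mg/kg PO. Plasma clearance, Vss, IV half-life and oral %F were derived from the plasma profiles.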

Data set [4] in a line: Volume of distribution at steady state in C57BL/6J mouse at 2.2 mg/kg, iv or 2.7 mg/kg, po. It is filed as ADME, organism-based. The settings on record: in vivo, read-out: Vdss. Put shortly: (§2)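 Male animals, n = 3 per species. Each was given a single intravenous dose and a separate oral dose, at the species-specific levels in the line. Plasma clearance, steady-state volume of distribution, IV half-life and oral bioavailability were derived from these studies.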

A short description of data set [5]: Half life in C57BL/6J mouse at 2.2 mg/kg, iv. Type of data set: ADME, organism-based. The settings on record: in vivo. Summed up: as §1
A short description of data set [6]: Oral bioavailability in C57BL/6J mouse at 2.7 mg/kg. Type of data set: ADME, organism-based. The settings on record: in vivo. Summed up:
as §1

The nature of data set [7]: Plasma clearance in Sprague-Dawley rat at 1 mg/kg, iv or 2 mg/kg, po. It is filed as ADME, organism-based. Summed up:
as §1

Data set [8] in a line: Volume of distribution at steady state in Sprague-Dawley rat at 1 mg/kg, iv or 2 mg/kg, po. Type of data set: ADME, organism-based. The settings on record: in vivo, read-out: Vdss. Put shortly: as §2
Data set [9] is described as follows: Half life in Sprague-Dawley rat at 1 mg/kg, iv. Type of data set: ADME, organism-based. The following applies: in vivo. Summed up:
as §1

A short description of data set [10]: Oral bioavailability in Sprague-Dawley rat at 2 mg/kg. Type of data set: ADME, organism-based. The following applies: in vivo. Put shortly:
as §1

Data set [11] is described as follows: Plasma clearance in Beagle dog at 1.8 mg/kg, iv or 5.3 mg/kg, po. Type of data set: ADME, organism-based, Canis lupus familiaris. Summed up: as §1
Data set [12] can be described thus: Volume of distribution at steady state in Beagle dog at 1.8 mg/kg, iv or 5.3 mg/kg, po. The following applies: in vivo, read-out: Vdss. It is filed as ADME, organism-based, Canis lupus familiaris. Summed up:
as §2

Data set [13] is described as follows: Half life in Beagle dog at 1.8 mg/kg, iv. Type of data set: ADME, organism-based, Canis lupus familiaris. The settings on record: in vivo. Put shortly: as §1
Data set [14] can be described thus: Oral bioavailability in Beagle dog at 5.3 mg/kg. Type of data set: ADME, organism-based, Canis lupus familiaris. The following applies: in vivo. Put shortly:
as §1

Data set [15] concerns Mus musculus. Kind of data set: In vivo inhibition of DGAT1 in corn oil-induced Swiss albino mouse hypertriglyceridemia model assessed as reduction in plasma triglyceride level at 0.03 mg/kg, po pretreated for 30 mins followed by coil oil challenge measured after 2.5 hrs relative to control. It is filed as functional. Put shortly: (§3)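 Male Swiss Albino mice were fasted overnight, then dosed orally at 0.03, 0.1, 0.3, 1, 3 or 10 mg/kg. Thirty minutes later they received an oral corn oil bolus of 5 mL/kg.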

For data set [16], the system named is Mus musculus. In words: In vivo inhibition of DGAT1 in corn oil-induced Swiss albino mouse hypertriglyceridemia model assessed as reduction in plasma triglyceride level at 0.1 mg/kg, po pretreated for 30 mins followed by coil oil challenge measured after 2.5 hrs relative to control. It is filed as functional. Put shortly:
as §3

The test system of data set [17] is Mus musculus. Kind of data set: In vivo inhibition of DGAT1 in corn oil-induced Swiss albino mouse hypertriglyceridemia model assessed as reduction in plasma triglyceride level at 0.3 mg/kg, po pretreated for 30 mins followed by coil oil challenge measured after 2.5 hrs relative to control. It is filed as functional. Summed up: as §3
Data set [18] has as its system Mus musculus. In words: In vivo inhibition of DGAT1 in corn oil-induced Swiss albino mouse hypertriglyceridemia model assessed as reduction in plasma triglyceride level at 1 mg/kg, po pretreated for 30 mins followed by coil oil challenge measured after 2.5 hrs relative to control. It is filed as functional. Put shortly: as §3
Data set [19] deals with Mus musculus. Kind of data set: In vivo inhibition of DGAT1 in corn oil-induced Swiss albino mouse hypertriglyceridemia model assessed as reduction in plasma triglyceride level at 3 mg/kg, po pretreated for 30 mins followed by coil oil challenge measured after 2.5 hrs relative to control. It is filed as functional. Summed up:
as §3

In data set [20] the test system is Mus musculus. Kind of data set: In vivo inhibition of DGAT1 in corn oil-induced Swiss albino mouse hypertriglyceridemia model assessed as reduction in plasma triglyceride level at 10 mg/kg, po pretreated for 30 mins followed by coil oil challenge measured after 2.5 hrs relative to control. Type of data set: functional. Put shortly: as §3
Data set [21] deals with Salmonella typhimurium. In words: Mutagenicity in Salmonella typhimurium TA1535 in presence of S9 fraction by Ames test. Type of data set: toxicity, organism-based. The following applies: salmonella enterica subsp. enterica serovar typhimurium. (In the Ames test, an excess of revertant colonies over the control signals mutagenicity.)
In data set [22] the test system is Salmonella typhimurium. Kind of data set: Mutagenicity in Salmonella typhimurium TA1537 in presence of S9 fraction by Ames test. It is filed as toxicity, organism-based. The following applies: salmonella enterica subsp. enterica serovar typhimurium.
In data set [23] the test system is Salmonella typhimurium. Kind of data set: Mutagenicity in Salmonella typhimurium TA98 in presence of S9 fraction by Ames test. It is filed as toxicity, organism-based. The settings on record: salmonella enterica subsp. enterica serovar typhimurium.
Data set [24] relates to Salmonella typhimurium. Kind of data set: Mutagenicity in Salmonella typhimurium TA100 in presence of S9 fraction by Ames test. Type of data set: toxicity, organism-based. The settings on record: salmonella enterica subsp. enterica serovar typhimurium.
Data set [25] deals with Escherichia coli. In words: Mutagenicity in Escherichia coli WP2uvrA in presence of S9 fraction by Ames test. It is filed as toxicity, organism-based.
Data set [26] relates to Salmonella typhimurium. Kind of data set: Mutagenicity in Salmonella typhimurium TA1535 in absence of S9 fraction by Ames test. It is filed as toxicity, organism-based. The settings on record: salmonella enterica subsp. enterica serovar typhimurium.
The subject of data set [27] is Salmonella typhimurium. In words: Mutagenicity in Salmonella typhimurium TA1537 in absence of S9 fraction by Ames test. It is filed as toxicity, organism-based. The settings on record: salmonella enterica subsp. enterica serovar typhimurium.
Data set [28] concerns Salmonella typhimurium. Kind of data set: Mutagenicity in Salmonella typhimurium TA98 in absence of S9 fraction by Ames test. Type of data set: toxicity, organism-based. The settings on record: salmonella enterica subsp. enterica serovar typhimurium.
In data set [29] the test system is Salmonella typhimurium. Kind of data set: Mutagenicity in Salmonella typhimurium TA100 in absence of S9 fraction by Ames test. It is filed as toxicity, organism-based. The settings on record: salmonella enterica subsp. enterica serovar typhimurium.
Data set [30] has as its system Escherichia coli. In words: Mutagenicity in Escherichia coli WP2uvrA in absence of S9 fraction by Ames test. Type of data set: toxicity, organism-based.
Data set [31] is filed under the species Mus musculus. In words: animal or person. The settings on record: Swiss, po.
In data set [32] the target is Diacylglycerol O-acyltransferase 1 (Homo sapiens) (UniProt O75907). Kind of data set: Inhibition of recombinant human DGAT1 expressed in baculovirus infected Sf9 insect microsomal membranes at 10 uM using C10-DAG and C10-CoA as substrate pretreated for 15 mins followed by substrate addition measured after 60 mins by CPM dye based fluorescence assay relative to control.
Chain of Diacylglycerol O-acyltransferase 1 (Homo sapiens) (O75907 whole entry): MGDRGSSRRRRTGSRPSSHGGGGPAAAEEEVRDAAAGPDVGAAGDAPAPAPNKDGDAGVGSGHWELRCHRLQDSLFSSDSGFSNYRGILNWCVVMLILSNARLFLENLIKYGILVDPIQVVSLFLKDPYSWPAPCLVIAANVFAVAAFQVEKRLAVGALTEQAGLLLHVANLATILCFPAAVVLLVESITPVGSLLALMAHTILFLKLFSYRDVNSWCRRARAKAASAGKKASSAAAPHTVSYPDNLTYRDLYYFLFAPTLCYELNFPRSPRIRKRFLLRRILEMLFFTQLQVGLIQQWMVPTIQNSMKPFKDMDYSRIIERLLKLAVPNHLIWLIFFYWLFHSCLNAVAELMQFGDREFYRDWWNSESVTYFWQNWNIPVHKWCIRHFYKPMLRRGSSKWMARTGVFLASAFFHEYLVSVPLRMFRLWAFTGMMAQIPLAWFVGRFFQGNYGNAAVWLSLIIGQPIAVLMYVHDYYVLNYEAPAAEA

Take `CC[C@@]1(CC(=O)O)CCc2cc(-c3ccc(NC(=O)Nc4cccc(C(F)(F)F)c4)cc3)ccc2C1=O`: the solubility kinetic at 18 h in [1] came to 78 µg/mL (≈ 153 µM). Further, the inhibition (as a rule, the drop in the measured response relative to a control, in per cent) in [2] turned out to be 75%. Moreover, the figures for the clearance in data set [3], in data set [7] and in [11] were 42.3 mL/min/kg, 6.3 mL/min/kg and 4.6 mL/min/kg, respectively. The Vd in [4] was 2.4 L/kg; in data set [8], 1 L/kg; in [12], 0.6 L/kg. Moreover, the half-life (in general, how long it takes for the measured level to halve) is 2.6 h in [5], 3.9 h in data set [9] and 4.6 h in data set [13]. Also, the bioavailability was determined as 54% in data set [6], 87% in data set [10] and 149% in [14]. The inhibition in vivo – broadly, the relative decrease from the control value, in per cent – at 0.03 mg/kg in data set [15] was found to be 19%. In addition, the inhibition in vivo at 0.1 mg/kg in data set [16] was 33%. Besides, in [17], the inhibition in vivo at 0.3 mg/kg is 60%. In addition, in data set [18], the inhibition in vivo at 1 mg/kg came to 71%. Moreover, in [19], the inhibition in vivo at 3 mg/kg came to 91%. Further, the inhibition in vivo at 10 mg/kg in data set [20] is 99%. In addition, the Activity entry in data set [21], in data set [22], in data set [23], in data set [24], in data set [25] and in data set [26] was “Non-Toxic” each time. Further, the Activity entry in data set [27], in data set [28], in data set [29] and in data set [30] was “Non-Toxic” each time. It took a dose of 0.23 mg/kg to reach the 50% effect level in data set [31] (ED50).
Take `O=C(O)CC1(F)CCc2cc(-c3ccc(NC(=O)Nc4ccccc4)cc3)ccc2C1=O` (centres undefined): the solubility kinetic at 18 h in data set [1] was 31 µg/mL (≈ 71.7 µM). In addition, the inhibition in data set [32] is 84%.
As to `CCC1(CC(=O)O)CCc2cc(-c3ccc(N)cc3)ccc2C1=O` (centres undefined), the Activity result in [21], in [22], in [23], in data set [24], in data set [25] and in data set [26] was “Toxic” throughout. In addition, the Activity result in data set [27], in data set [28], in data set [29] and in [30] was “Toxic” each time.
Take `Nc1ncnc2c1C(=O)N(c1ccc([C@H]3CC[C@H](CC(=O)O)CC3)cc1)CCO2` [PF-04620110]: in [17], the inhibition in vivo at 0.3 mg/kg amounted to 94%.
